Test results as given in ChEMBL document CHEMBL1145074, “Binding of tetrahydrocarboline derivatives at human 5-HT5A receptors” (J Med Chem, 2003).

Legend:
[1] = target: 5-hydroxytryptamine receptor 2A (Rattus norvegicus, UniProt P14842); test: Binding affinity towards rat 5-hydroxytryptamine 2A receptor expressed in NIH3T3 cells using [3H]ketanserin as radioligand; format: cell-based
Method in brief: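 Membranes from confluent NIH-3T3 cells stably expressing rat 5-HT2A, washed by centrifugation in 50 mM Tris-HCl. ~10 μg protein incubated with 0.5 nM [3H]ketanserin and 11 test concentrations (10⁻¹⁰ to 10⁻⁵ M) in triplicate. Incubation was 30 min at 37 °C in Tris/EDTA/MgCl2/ascorbate pH 7.4. Nonspecific binding defined with 10 μM ketanserin. Bound ligand was filtered and counted. Ki from Cheng–Prusoff, ≥3 determinations.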

[2] = target: T1, 5-hydroxytryptamine receptor 5A (Homo sapiens, UniProt P47898); test: Binding affinity towards human 5-hydroxytryptamine 5A receptor using LSD as radioligand
T1 sequence (P47898 whole entry): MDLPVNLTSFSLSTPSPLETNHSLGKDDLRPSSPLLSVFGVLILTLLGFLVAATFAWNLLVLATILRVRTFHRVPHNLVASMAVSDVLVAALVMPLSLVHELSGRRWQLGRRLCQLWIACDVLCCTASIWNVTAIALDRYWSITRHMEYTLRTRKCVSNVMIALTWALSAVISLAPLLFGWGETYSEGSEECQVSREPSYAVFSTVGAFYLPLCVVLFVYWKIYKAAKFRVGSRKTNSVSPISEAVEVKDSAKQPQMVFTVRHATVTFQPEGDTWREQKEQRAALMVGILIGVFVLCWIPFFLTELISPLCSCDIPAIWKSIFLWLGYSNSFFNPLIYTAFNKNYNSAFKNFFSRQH

[3] = target: T1, 5-hydroxytryptamine receptor 5A; test: Binding affinity towards 5-hydroxytryptamine 5A receptor using lysergic acid diethylamide (LSD) as radioligand
Method in brief: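 Radioligand competition binding at cloned 5-HT5A receptors (clone supplied by R. Hen). Nonspecific binding defined with 1 μM LSD.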

[4] = target: 5-hydroxytryptamine receptor 5A (Mus musculus, UniProt P30966); test: Binding affinity towards mouse 5-hydroxytryptamine 5A receptor using LSD as radioligand
5-hydroxytryptamine receptor 5A (Mus musculus, UniProt P30966), sequence (P30966 whole entry): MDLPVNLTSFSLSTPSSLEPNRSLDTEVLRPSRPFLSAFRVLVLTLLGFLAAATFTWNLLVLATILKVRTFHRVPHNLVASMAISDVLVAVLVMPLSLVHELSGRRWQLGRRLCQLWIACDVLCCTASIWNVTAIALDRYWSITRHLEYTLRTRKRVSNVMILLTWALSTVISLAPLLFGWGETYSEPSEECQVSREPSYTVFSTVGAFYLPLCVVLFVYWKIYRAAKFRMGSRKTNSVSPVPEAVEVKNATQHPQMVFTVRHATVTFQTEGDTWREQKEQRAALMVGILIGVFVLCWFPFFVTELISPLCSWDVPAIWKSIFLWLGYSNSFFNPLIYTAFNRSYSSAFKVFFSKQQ

[5] = target: T2, 5-hydroxytryptamine receptor 2C (Rattus norvegicus, UniProt P08909); test: Binding affinity towards rat 5-hydroxytryptamine 2C receptor expressed in A-9 cells using [3H]mesulergine as radioligand; format: cell-based
T2 sequence (P08909 whole entry): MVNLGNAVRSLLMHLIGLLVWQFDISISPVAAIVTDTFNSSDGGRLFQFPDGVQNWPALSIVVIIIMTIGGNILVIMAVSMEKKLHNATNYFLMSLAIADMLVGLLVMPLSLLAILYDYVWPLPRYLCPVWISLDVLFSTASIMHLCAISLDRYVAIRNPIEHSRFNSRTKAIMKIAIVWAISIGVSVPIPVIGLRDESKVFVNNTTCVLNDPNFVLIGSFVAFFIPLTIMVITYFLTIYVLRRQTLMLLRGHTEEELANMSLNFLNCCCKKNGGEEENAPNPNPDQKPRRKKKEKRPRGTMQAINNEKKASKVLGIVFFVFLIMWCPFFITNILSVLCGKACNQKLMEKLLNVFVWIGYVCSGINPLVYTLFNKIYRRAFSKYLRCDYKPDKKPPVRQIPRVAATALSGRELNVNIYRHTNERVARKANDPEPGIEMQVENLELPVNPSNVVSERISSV
Method in brief: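 Rat 5-HT2C stably expressed in A-9 cells, grown to confluence; washed membranes (~10 μg protein) used. Competition against 2.0 nM [3H]mesulergine with 11 concentrations from 10⁻¹⁰ to 10⁻⁵ M, triplicate. Incubation 30 min, 37 °C, pH 7.4 Tris buffer with EDTA, MgCl2 and ascorbate. 1 μM mesulergine defined nonspecific binding. Filtration, scintillation counting. Ki via Cheng–Prusoff; at least three replicates.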

5-hydroxytryptamine receptor 2A, sequence (P14842 whole entry): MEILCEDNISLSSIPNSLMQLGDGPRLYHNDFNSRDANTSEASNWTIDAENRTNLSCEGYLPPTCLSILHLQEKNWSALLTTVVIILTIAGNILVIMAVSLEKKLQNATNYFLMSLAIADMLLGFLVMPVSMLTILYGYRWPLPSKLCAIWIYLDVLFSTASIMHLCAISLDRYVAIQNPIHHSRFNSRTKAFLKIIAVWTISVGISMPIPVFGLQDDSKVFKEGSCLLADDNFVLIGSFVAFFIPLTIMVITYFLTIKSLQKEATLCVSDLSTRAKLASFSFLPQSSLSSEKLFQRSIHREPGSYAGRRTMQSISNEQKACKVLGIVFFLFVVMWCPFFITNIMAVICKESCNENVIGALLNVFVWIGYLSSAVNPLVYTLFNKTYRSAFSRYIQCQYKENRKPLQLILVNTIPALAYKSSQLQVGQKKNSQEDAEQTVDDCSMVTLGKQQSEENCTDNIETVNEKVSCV

Structure (SMILES) | Ki [1] [nM] | Ki [2] [nM] | Ki [3] [nM] | Ki [4] [nM] | Ki [5] [nM]
COc1ccc(OCCCN2CCc3c(c4ccccc4n3C)C2)cc1 | 100 | 350 |  |  | 
Cn1c2c(c3ccccc31)CN(CCCOc1ccc(Cl)cc1)CC2 | 115 | 200 |  |  | 
CN(C)CCCOc1ccc(F)cc1 |  |  | > 10000 |  | 
Cn1c2c(c3ccccc31)CN(C/C=C\CCc1ccccc1)CC2 | 120 | 208 |  | 330 | 285
COc1ccc2c3c([nH]c2c1)CNCC3 |  |  | > 10000 |  | 
COc1ccc2[nH]c3c(C)nccc3c2c1 |  |  | > 10000 |  | 
Cn1c2c(c3ccccc31)CN(CCCOc1ccc([N+](=O)[O-])cc1)CC2 | 280 | 250 |  |  | 300
CCn1c2c(c3ccccc31)CN(CCCOc1ccccc1)CC2 | 50 | 100 |  | 75 | 215
c1ccc2c3c([nH]c2c1)CNCC3 [TRYPTOLINE] |  |  | 3200 |  | 
Fc1ccc(OCCCN2CCCCC2)cc1 |  |  | > 10000 |  | 
Cn1c2c(c3ccccc31)CN(CCCOc1ccc(F)cc1)CC2 | 30 |  |  | 13 | 75
Cn1c2c(c3ccccc31)CN(CCCC(=O)c1ccc(F)cc1)CC2 | 60 |  |  | 115 | 60
Cn1c2c(c3ccccc31)CN(CCOc1ccc(F)cc1)CC2 | 175 | 930 |  |  | 235
c1ccc(Cn2c3c(c4ccccc42)CN(CCCOc2ccccc2)CC3)cc1 | 65 |  |  | 875 | 90
Cn1c2c(c3ccccc31)CN(CCCOc1ccc3ccccc3c1)CC2 | 480 |  |  | 655 | 300
Cn1c2c(c3ccccc31)CN(CCCCCc1ccccc1)CC2 | 130 | 174 |  | 120 | 1000
CN(CCCOc1ccc(F)cc1)Cc1cn(C)c2ccccc12 |  |  | 1080 |  | 
Cn1c2c(c3ccccc31)CN(CCCc1ccccc1)CC2 |  |  |  | 250 | 
Cn1c2c(c3ccccc31)CN(CC#CCCc1ccccc1)CC2 |  | 1780 |  | 1710 | 
O=C(CCCN1CCc2c([nH]c3ccccc23)C1)c1ccccc1 | 16 |  |  | 550 | 115
COc1ccc2[nH]c3c(c2c1)CCN=C3C |  |  | > 10000 |  | 
Cn1c2c(c3ccccc31)CC(CCCOc1ccc(N)cc1)CC2 (stereo unspecified) |  |  | > 10000 |  | 
Cn1c2c(c3ccccc31)CN(CCCOc1ccc(Cl)c(Cl)c1)CC2 | 195 | 200 |  |  | 
Cn1c2c(c3ccccc31)CN(CCC/C(=N/O)c1ccc(F)cc1)CC2 | 38 | 340 |  |  | 190
Cn1c2c(c3ccccc31)CN(CCCO)CC2 |  | 1120 |  | 1100 | 
CC1=NCCc2c1n(C)c1ccccc21 |  |  | > 10000 |  | 
COc1ccc2c(c1)c1c(n2C)CCN(CCCOc2ccc(F)cc2)C1 | 38 | 165 |  | 98 | 150
Cn1c2c(c3ccccc31)CN(CCCCCCc1ccccc1)CC2 | 185 |  |  | 435 | 530

Structure (SMILES) | Ki [1] [nM] | Ki [2] [nM] | Ki [3] [nM] | Ki [4] [nM] | Ki [5] [nM]
Cn1c2c(c3ccccc31)CN(CCCC(O)c1ccc(F)cc1)CC2 (stereo unspecified) | 160 | 285 |  | 225 | 390
COc1ccc2c(c1)[nH]c1c(C)nccc12 [HARMINE] |  |  | > 10000 |  | 
Cn1c2c(c3cccc(Cl)c31)CN(CCCOc1ccc(F)cc1)CC2 | 210 | 225 |  | 590 | 225
CC1NCCc2c1[nH]c1ccccc21 (stereo unspecified) [TETRAHYDROHARMAN] |  |  | > 10000 |  | 
Fc1ccc(OCCCN2CCc3[nH]c4ccccc4c3C2)cc1 |  |  |  | 75 | 
Cn1ccc2c1CCN(CCCOc1ccc(F)cc1)C2 |  |  | 1920 |  | 
CC1=NCCc2c1[nH]c1cc(O)ccc21 [HARMALOL] |  |  | > 10000 |  | 
COc1ccc2c3c([nH]c2c1)C(C)=NCC3 [HARMALINE] |  |  | > 10000 |  | 
c1ccc(OCCCN2CCc3[nH]c4ccccc4c3C2)cc1 | 20 |  |  | 600 | 160
COc1ccc2c3c([nH]c2c1)C=NCC3 [CGS-19281A] |  |  | > 10000 |  | 
Cn1c2c(c3cc(Cl)ccc31)CN(CCCOc1ccc(F)cc1)CC2 | 130 | 270 |  | 180 | 300
Cn1c2c(c3ccccc31)CN(CCCCc1ccc(F)cc1)CC2 | 65 |  |  | 95 | 
COc1ccc(CCCCN2CCc3c(c4ccccc4n3C)C2)cc1 | 415 |  |  | 90 | 990
Cn1c2c(c3ccccc31)CN(CCCOc1cccc3ccccc13)CC2 | 625 |  |  | 650 | 400
Cn1c2c(c3ccccc31)CCN(CCCOc1ccccc1)C2 | 150 | 620 |  | 360 | 400
c1ccc(OCCCN2CCc3c([nH]c4ccccc34)C2)cc1 | 50 |  |  | 335 | 310
O=C(CCCN1CCc2[nH]c3ccccc3c2C1)c1ccc(F)cc1 |  |  |  | 512 | 
Cn1c2c(c3ccccc31)CN(CCCOc1ccc(N)cc1)CC2 | 285 | 190 |  |  | 300
Cn1c2c(c3ccccc31)CN(CCCC(=O)c1ccccc1)CC2 | 22 | 168 |  | 135 | 
Cn1c2c(c3ccccc31)CN(C/C=C/CCc1ccccc1)CC2 | 60 | 185 |  | 350 | 245
COc1ccc2c3c([nH]c2c1)C(C)NCC3 (stereo unspecified) |  |  | > 10000 |  | 
Cn1c2c(c3ccccc31)CN(CCCCc1ccccc1)CC2 |  |  |  | 130 | 
Cn1c2c(c3ccccc31)CN(CCCOCc1ccccc1)CC2 | 225 |  |  | 295 | 650
Cn1c2c(c3ccccc31)CNCC2 | 3100 |  |  |  | 
COc1cccc2c3c(n(C)c12)CCN(CCCOc1ccc(F)cc1)C3 | 120 | 1390 |  | 1220 | 225
Cn1c2c(c3ccccc31)CN(CCCOc1ccccc1)CC2 | 70 | 100 |  | 25 | 285
Fc1ccc(OCCCN2CCc3ccccc3C2)cc1 |  |  | 400 |  | 
